According to ChEMBL document CHEMBL1132997, “Bis(phenazine-1-carboxamides): structure-activity relationships for a new class of dual topoisomerase I/II-directed anticancer drugs” (J Med Chem, 2000):

Columns and labels:
NCI/ADR-RES = test: 50% inhibition of cell growth against NCI/ADRcell line; assay type: functional; conditions: Homo sapiens
Summary of the method: (§1)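 Tested in the NCI human tumour cell line panel. GI50 (nM) is the drug concentration inhibiting cell growth to 50% of controls. The panel mean ("Mid") is the average GI50 over the whole cell line panel.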

[1] = The average concentration resulting in inhibition of cell growth to 50% whole cell line panel; assay type: functional; summary of the method: as §1
P388 = test: Inhibitory activity against Murine P388 leukemia cells; assay type: functional, cell-based; conditions: Mus musculus
Summary of the method: (§2)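 Growth inhibition in microculture with drug present throughout. Seeding was 4.5 × 10³ P388, 10³ Lewis lung or 3.75 × 10³ wild-type Jurkat cells per well. Exposure was 3 days for P388 and 4 days for the others. IC50 (nM) is the drug concentration reducing cell number to 50% of control cultures. Each value averages at least two independent duplicate determinations; CV 15–22%.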

Jurkat = test: Inhibitory activity against wild-type human Jurkat leukemia cells; assay type: functional, cell-based; summary of the method: as §2
HT-29 = test: 50% inhibition of cell growth against HT-29 cell line; assay type: functional; conditions: Homo sapiens; summary of the method: as §1
CAKI-1 = test: 50% inhibition of cell growth against CAK1 cell line; assay type: functional; conditions: Homo sapiens; summary of the method: as §1
HCT-116 = test: 50% inhibition of cell growth against HCT116 cell line; assay type: functional; conditions: Homo sapiens; summary of the method: as §1
SK-OV-3 = test: 50% inhibition of cell growth against SKOV-3 cell line; assay type: functional; conditions: Homo sapiens; summary of the method: as §1
[2] = test system: Lewis lung carcinoma cell line; test: Inhibitory activity against Murine Lewis lung carcinoma cells; assay type: functional, cell-based; conditions: Mus musculus; summary of the method: as §2
MCF7 = test: 50% inhibition of cell growth against MCF-7 cell line; assay type: functional; conditions: Homo sapiens; summary of the method: as §1

IC50 (P388) [nM] | IC50 (Jurkat) [nM] | GI50 (HT-29) [nM] | GI50 (HCT-116) [nM] | GI50 (SK-OV-3) [nM] | IC50 [2] [nM] | GI50 (MCF7) [nM] | Compound | GI50 (NCI/ADR-RES) [nM] | GI50 [1] [nM] | GI50 (CAKI-1) [nM]
75 | 30 | < 10 | < 10 | 800 | 24 | < 10 | COc1ccc2nc3cccc(C(=O)NCCCN(C)CCCNC(=O)c4cccc5nc6ccc(OC)cc6nc45)c3nc2c1 | 1210 | 72 | 82
97 | 42 | < 10 | < 10 | 1880 | 44 | < 10 | CN(CCCNC(=O)c1cccc2nc3ccc(Cl)cc3nc12)CCCNC(=O)c1cccc2nc3ccc(Cl)cc3nc12 | 240 | 70 | 62
472 | 208 | 130 | 470 | 12000 | 48 | 310 | Cc1cc(C(=O)NCCCN(C)CCCNC(=O)c2cc(C)cc3nc4ccccc4nc23)c2nc3ccccc3nc2c1 | 5730 | 725 | 170
7740 | 209 |  |  |  | 151 |  | CN(CCCNC(=O)c1cccc2nc3c(Cl)cccc3nc12)CCCNC(=O)c1cccc2nc3c(Cl)cccc3nc12 |  |  | 
623 | 280 | 235 | 455 | 5840 | 72 | 550 | Cc1ccc2nc3c(C(=O)NCCCN(C)CCCNC(=O)c4cccc5nc6cc(C)ccc6nc45)cccc3nc2c1 | 2660 | 600 | 430
584 | 172 | 270 | 63 | 12000 | 46 | 480 | Cc1cccc2nc3c(C(=O)NCCCN(C)CCCNC(=O)c4cccc5nc6c(C)cccc6nc45)cccc3nc12 | 920 | 740 | 370
294 | 177 | 400 | 225 | 14000 | 120 | 460 | CN(CCCNC(=O)c1cccc2nc3cccc(F)c3nc12)CCCNC(=O)c1cccc2nc3cccc(F)c3nc12 | 7450 | 1320 | 1730
2280 | 695 | 530 | 430 | 10000 | 310 | 1820 | CN(CCCNC(=O)c1cccc2nc3cccc(N(C)C)c3nc12)CCCNC(=O)c1cccc2nc3cccc(N(C)C)c3nc12 | 11000 | 2510 | 2910
24 | 9 |  |  |  | 3.2 |  | CN(CCCNC(=O)c1cccc2nc3ccc4ccccc4c3nc12)CCCNC(=O)c1cccc2nc3ccc4ccccc4c3nc12 |  |  | 
690 | 148 | 90 | 325 | 11000 | 108 | 330 | Cc1ccc2nc3cccc(C(=O)NCCCN(C)CCCNC(=O)c4cccc5nc6ccc(C)cc6nc45)c3nc2c1 | 1570 | 290 | 240
520 | 173 | 44 | 16 | 850 | 107 | 120 | CN(CCCNC(=O)c1cccc2nc3ccccc3nc12)CCCNC(=O)c1cccc2nc3ccccc3nc12 | 1050 | 210 | 225
29 | 9.8 | 40 | < 10 | 2030 | 5.2 | < 10 | Cc1ccc(Cl)c2nc3cccc(C(=O)NCCCN(C)CCCNC(=O)c4cccc5nc6c(Cl)ccc(C)c6nc45)c3nc12 | 50 | 50 | < 10
600 | 195 | 93 | 37 | 9660 | 64 | 2000 | COc1ccc2nc3c(C(=O)NCCCN(C)CCCNC(=O)c4cccc5nc6cc(OC)ccc6nc45)cccc3nc2c1 | 20000 | 4170 | 3020
39 | 14 | 70 | < 10 | 790 | 8.8 | 35 | CN(CCCNC(=O)c1cccc2nc3cccc(Cl)c3nc12)CCCNC(=O)c1cccc2nc3cccc(Cl)c3nc12 | 350 | 93 | 15
450 | 290 |  |  |  | 410 |  | CN(CCCNC(=O)c1cccc2nc3c(ccc4ccccc43)nc12)CCCNC(=O)c1cccc2nc3c(ccc4ccccc43)nc12 |  |  | 
15 | 5.7 | < 10 | < 10 | 220 | 1.6 | < 10 | Cc1cccc2nc3cccc(C(=O)NCCCN(C)CCCNC(=O)c4cccc5nc6cccc(C)c6nc45)c3nc12 | 19 | 20 | < 10
3450 | 1250 | 1790 | 1770 | 11000 | 1310 | 3480 | CN(CCCNC(=O)c1cccc2nc3cccc(Oc4ccccc4)c3nc12)CCCNC(=O)c1cccc2nc3cccc(Oc4ccccc4)c3nc12 | 1630 | 3160 | 5360
2960 | 249 | 80 | 35 | 1960 | 83 | 330 | CN(CCCNC(=O)c1cccc2nc3cc(Cl)ccc3nc12)CCCNC(=O)c1cccc2nc3cc(Cl)ccc3nc12 | 1140 | 560 | 530
375 | 102 |  |  |  | 26 |  | Cc1ccc(C(=O)NCCCN(C)CCCNC(=O)c2ccc(C)c3nc4ccccc4nc23)c2nc3ccccc3nc12 |  |  | 
204 | 74 | < 10 | 18 | 1460 | 12 | 110 | CN(CCCNC(=O)c1cc(Cl)cc2nc3ccccc3nc12)CCCNC(=O)c1cc(Cl)cc2nc3ccccc3nc12 | 125 | 180 | 1170
815 | 124 | 35 | < 10 | 1560 | 160 | 47 | COc1cccc2nc3cccc(C(=O)NCCCN(C)CCCNC(=O)c4cccc5nc6cccc(OC)c6nc45)c3nc12 | 21000 | 575 | 1420
12000 | 2370 | 135 | 285 | 88000 | 8370 | 4070 | CN(CCCNC(=O)c1c(Cl)ccc2nc3ccccc3nc12)CCCNC(=O)c1c(Cl)ccc2nc3ccccc3nc12 | > 100000 | 5750 | 34000
26 | 21 | < 10 | < 10 | 74 | 5.3 | < 10 | Cc1ccc(C)c2nc3c(C(=O)NCCCN(C)CCCNC(=O)c4cccc5nc6c(C)ccc(C)c6nc45)cccc3nc12 | 35 | 34 | < 10
